# Most compounds without a hit are left out; they make up all but 3.5% or so of the library.
# FXIa inh: blocks human coagulation factor XIa protease activity; P03951; purified FXIa, Boc-Glu-Ala-Arg-AMC fluorogenic substrate; inhibition, % at 5 µM; 0.14% of 220,000 active; AID 798;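 active = inhibition of at least 40%; inactive = inhibition below 40%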;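 note: fluorescence of freed AMC excited at 355 nm; 0% = enzyme without compound and 100% = no enzyme blank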
# KLK5 inh: blocks human kallikrein 5 protease activity; Q9Y337; recombinant hK5, fluorogenic AMC substrate cleavage; inhibition, % at 5 µM; 0.59% of 210,000 active; AID 873;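 active = inhibition of 40% or more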;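 note: 0% = enzyme controls without compound and 100% = no-enzyme blanks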
# STAT3 act-1: increases IL-6 driven STAT3 reporter signal; activation (% of control), % at 5.6 µM; U3A cells, IL-6 STAT3-luciferase reporter, luminescence; 100% = signal with IL-6 EC80 alone; 0.91% of 190,000 active; AID 871;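 active = activation above the screen-wide mean of compound activation plus 3 SD, cut at about 130% in these data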;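 note: 0% = background luminescence of wells with medium and substrate only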
#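 Material: human STAT1-deficient U3A cells with stable STAT3-luciferase reporter / Probe or stimulus: IL-6 stimulus at 33 ng/mL final / Schedule: 1 h compound pre-exposure, 6 h IL-6 stimulation, 37 °C / Technique: luminescence / Read-out basis: percent of IL-6-only median luminescence / Control set: IL-6-only high control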
# FXIIa inh 1536: blocks human coagulation factor XIIa protease activity | P00748 | purified FXIIa, Boc-QGR-AMC fluorogenic substrate, 2 h | inhibition, % at 5 µM | 0.3% of 220,000 active | AID 800; in the data active = inhibition above about 40%;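 note: 0% = enzyme with no compound and 100% = blank without enzyme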
# Target sequence (P00748 20-372 limits assumed): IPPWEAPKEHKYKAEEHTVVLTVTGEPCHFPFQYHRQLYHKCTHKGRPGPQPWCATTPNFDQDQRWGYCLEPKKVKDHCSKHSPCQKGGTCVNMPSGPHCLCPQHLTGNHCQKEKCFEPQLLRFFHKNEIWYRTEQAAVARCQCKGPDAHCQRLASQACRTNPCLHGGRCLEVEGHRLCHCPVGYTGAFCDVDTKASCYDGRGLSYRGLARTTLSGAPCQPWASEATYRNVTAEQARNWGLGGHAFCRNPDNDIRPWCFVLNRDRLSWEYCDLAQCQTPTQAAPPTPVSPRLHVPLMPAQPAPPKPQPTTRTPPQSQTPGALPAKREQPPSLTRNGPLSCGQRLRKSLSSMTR
# Target sequence (P00748 373-615 limits assumed): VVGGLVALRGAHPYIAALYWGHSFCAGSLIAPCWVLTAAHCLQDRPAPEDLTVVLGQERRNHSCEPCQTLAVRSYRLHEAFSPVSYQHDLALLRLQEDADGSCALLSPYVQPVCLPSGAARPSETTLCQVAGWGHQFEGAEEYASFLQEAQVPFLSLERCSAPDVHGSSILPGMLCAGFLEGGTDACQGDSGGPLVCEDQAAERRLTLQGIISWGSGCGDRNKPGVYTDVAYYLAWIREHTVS
# thrombin 1536: thrombin (human) inhibition. P00734. alpha-thrombin, Boc-VPR-AMC fluorogenic substrate cleavage. inhibition, % at 5 µM. 0.26% of 220,000 active. AID 1046;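 active = inhibition at or above 40%; inactive = inhibition below 40%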;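 note: 0% = enzyme with no compound and 100% = wells without enzyme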
#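 Test system: human alpha-thrombin; medium: pH 7.5 Tris-saline with Tween 20; times: reaction at room temperature; signal: AMC fluorescence at 355 nm excitation and 460 nm emission; also added: Boc-VPR-AMC substrate, 15 µM final; dosing: one concentration per compound, 5 µM, with 0.2% DMSO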
# AHR activator: activators of human aryl hydrocarbon receptor; P35869; AHR-responsive luciferase reporter cells, luminescence; activation, % at 5 µM; 2.5% of 320,000 active; AID 2796; in the data active = activation above about 47%;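 note: 0% = vehicle wells and 100% = reference agonist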
# STAT3 act-2: STAT3 activation, confirmation assay; shares compounds with STAT3 act-1; U3A STAT3-luciferase reporter, IL-6 potentiation, luminescence; U3A cells lack STAT1; 100 means same as IL-6 alone; potentiation (% of control), % at 5.7 µM; 64% of 1,200 active; AID 1267;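 active = percent activation of the STAT3 luciferase reporter above a set limit taken from the earlier primary screen, cut at about 130% in these data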;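 note: 0% = background signal of medium plus substrate and 100% = median of IL-6 with DMSO wells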
# NFkB act 2: NF-kappaB activation in STAT3 activator counter-screen; shares compounds with STAT3 act-1; human cells, NF-kappaB reporter activation; activation (% of control), % at 5.7 µM; 11% of 1,200 active; in the data active = activation above about 120%;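 note: reporter induced by TNF-alpha stimulation; 100% = median of stimulated DMSO wells and 0% = no signal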
# STAT1 act STAT3c: counter-screen for STAT3 activators: STAT1 activation; AID 1318; NIH 3T3 STAT1-luciferase reporter, IFN-gamma, luminescence; 13% of 1,200 active; activation (% of control), % at 5.7 µM; shares compounds with STAT3 act-1;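 active = activation above the solvent-only control well mean plus 3 SD, set per screening run, cut at about 120% in these data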;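 note: 100% = IFN-gamma with DMSO median signal so 100% means no change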
# Active calls of the source: *; / = not tested or not shown.
SMILES,FXIa inh,KLK5 inh,STAT3 act-1,FXIIa inh 1536,thrombin 1536,AHR activator,STAT3 act-2,NFkB act 2,STAT1 act STAT3c
Cc1cc2ccc(C)c(C)c2nc1SCC(=O)c1cccs1,3,3,160*,1,-8,39,134*,100,91
O=C(Cc1cccs1)N/N=C\c1ccc(O)cc1,-6,-11,142*,2,-1,1,124,123*,151*
Oc1ccc(Br)cc1C=Nc1ccc(Cl)cc1,-1,-3,110,7,-4,-3,/,/,/
Cc1ccc(C(=O)N2CCN3C(=O)c4ccccc4C23c2ccc(Cl)cc2)cc1 (stereo unspecified),4,-11,559*,14,4,1,487*,126*,77
CC1CCN(S(=O)(=O)c2ccc3c(c2)C(=NO)c2cc(S(=O)(=O)N4CCC(C)CC4)ccc2-3)CC1,12,5,136*,19,5,1,132,131*,56
COc1ccc(/C(C)=N/NC(=O)CNC(=O)/C=C\c2ccccc2OC)c(OC)c1,/,/,/,/,/,9,/,/,/
Cn1nc(-c2ccc(Cl)cc2)c2cc(C(=O)NCC3CCCO3)sc21 (stereo unspecified),-10,17,167*,2,-8,57*,147*,102,92
CC1CCN(Cc2cc(=O)oc3ccc4ccccc4c23)CC1,-3,-4,/,4,0,-1,/,/,/
O=C(NS(=O)(=O)Oc1ccc(F)c(Cl)c1)OC[C@@H]1CCCN2CCCCC12 (stereo partly specified),1,-12,105,8,5,0,/,/,/
COc1ccccc1CN1C(=O)[C@@H]2C(CCC(N)=O)NC3(C(=O)Nc4c3ccc(Cl)c4C)[C@@H]2C1=O (stereo partly specified),-3,-12,120,5,1,19,/,/,/
O=C(CCN1CCCC1=O)NC1CCCc2c1cnn2-c1ccc(F)cc1F (stereo unspecified),/,/,/,/,/,4,/,/,/
CSc1ccc(C2Nc3cccc4cccc(c34)N2)cc1,/,/,/,/,/,31,/,/,/
O=C(CN1CC(=O)Nc2ccccc21)Nc1ccc(F)c(F)c1,-6,-2,107,6,-11,24,/,/,/
O=C(Nc1ccccc1N1CCN(C(=O)c2ccccc2)CC1)c1cc2ccccc2o1,2,3,142*,10,-3,17,126,101,96
CCCC1=Nc2cc(C(=O)NCCCOCC)ccc2Sc2ccccc21,6,4,137*,15,2,29,114,156*,107
CCCCn1c(N)c(N(CC(C)C)C(=O)c2cccs2)c(=O)[nH]c1=O,/,/,/,/,/,-1,/,/,/
O=C(Cc1ccccc1)N/N=C/c1ccc2c(c1)OCO2,-1,-2,119,-2,-7,22,/,/,/
COc1ccc(C(=O)NC(=S)N2CC(C)OC(C)C2)cc1OC (stereo unspecified),-4,-2,99,3,-8,1,/,/,/
O=C(Cc1n[nH]c(=O)c2ccccc12)Nc1cc(Cl)ccc1-n1cncn1,/,/,/,/,/,33,/,/,/
CC(C)c1ccc(NC(=O)COC(=O)c2cc(=O)[nH]c3ccccc23)cc1,/,/,/,/,/,11,/,/,/
CC(C)(C)c1ccc(-c2nc(C#N)c(NCCCn3ccnc3)o2)cc1,4,3,/,7,-4,31,/,/,/
Cc1nc(/N=C(\N)NC(=O)c2ccccc2)nc2ccccc12,1,-26,177*,-5,-1,63*,168*,121*,116
Cn1c(/N=C/c2cccs2)nc2ccccc21,-4,4,147*,7,-1,10,122,98,94
COc1ccc(-c2nc3scc(-c4ccccc4)n3n2)cc1,6,3,160*,21,5,33,144*,103,95
O=C(c1ccc(Cl)c(S(=O)(=O)NCc2cccnc2)c1)N1CCCC1,/,/,/,/,/,0,/,/,/
SMILES,FXIa inh,KLK5 inh,STAT3 act-1,FXIIa inh 1536,thrombin 1536,AHR activator,STAT3 act-2,NFkB act 2,STAT1 act STAT3c
CCOC(=O)c1sc(NCc2ccco2)c(-c2nc3ccccc3s2)c1N,-5,11,158*,5,-4,62*,136*,101,104
Cc1cccc(C2c3[nH]c4ccccc4c3CCN2C(=O)c2cn(C)c3ccccc3c2=O)n1 (stereo unspecified),5,2,136*,11,-10,18,118,101,92
S=C(N/N=C1\CCc2ccccc21)NC1CCCCC1,-2,13,137*,4,-4,27,164*,135*,122*
CN=c1scc(-c2c[nH]c3ccccc23)n1C,-4,-6,138*,-2,-9,/,137*,104,99
O=c1c(Cl)c(N/N=C/c2ccc(Br)cc2)cnn1-c1ccccc1,2,22,150*,3,7,35,126,101,102
COc1cc(C(C[N+](=O)[O-])c2c(C)[nH]c3ccccc23)cc(OC)c1OC (stereo unspecified),9,-7,142*,21,-7,16,126,98,92
CCOC(=O)CSc1nc(-c2ccccc2)nc2c1oc1ccccc12,-9,16,137*,-8,-7,48*,134*,111,94
Cc1cccc(C2c3[nH]c4ccccc4c3CCN2Cc2cnn(-c3ccc(F)cc3)c2)n1 (stereo unspecified),-1,1,150*,9,-12,27,152*,102,95
O=C(CCNC(=O)C1CCN(S(=O)(=O)c2ccccc2)CC1)Nc1ccccc1,/,/,/,/,/,4,/,/,/
COc1ccc(-n2nc(C(=O)NCC(=O)NCc3ccc(F)cc3)c3ccccc3c2=O)cc1,/,/,/,/,/,-1,/,/,/
O=C(Nc1cccc(F)c1)c1c(O)c2cccc3c2n(c1=O)CCC3,-1,1,142*,3,8,20,143*,98,93
COC(=O)[C@H]1Cc2c([nH]c3ccccc23)[C@H](c2ccccc2)N1,/,/,/,/,/,19,/,/,/
Cc1cc(C)cc(N(CC(=O)N2CCN(Cc3ccccc3)CC2)S(=O)(=O)c2c(C)noc2C)c1,3,-19,108,8,-3,-2,/,/,/
N#CC1=C(N)Oc2c(ccc3ccccc23)C1c1ccsc1 (stereo unspecified),6,-13,138*,14,3,59*,106,115,110
Cc1ccc(-c2cc3c(N=O)c4ccccc4c-3n[nH]2)cc1,-5,2,9,0,-14,9,/,/,/
Cc1cc(C)n(-c2nc3c(c(=O)[nH]c(=O)n3C)n2Cc2ccccc2)n1,-2,-4,105,8,0,1,/,/,/
Oc1ccc(Br)cc1-c1cc(-c2ccco2)[nH]n1,0,-3,136*,12,0,46,128,107,116
Cn1c(=O)c2sccc2n(Cc2cccc(Br)c2)c1=O,/,/,/,/,/,3,/,/,/
CCNC(=O)NC(=O)C(C)Sc1nc2ccccc2n1CC(C)C (stereo unspecified),2,-8,94,22,2,2,/,/,/

# Bioassay records (PubChem)
